# Assays:
# [1] = system: Mus musculus; experiment: Analgesic activity in Albino mouse at 50 mg/kg, po assessed as thermal stimuli reaction time change after 30 mins by hot plate method relative to basal level; format: functional
# Summary of the method: (§1)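 Hot-plate at 52 °C ± 0.1 °C with a 60 s cut-off, six mice per group. Dosing was oral, 50 mg/kg in 2% Tween 80. Latency to paw licking or jumping was recorded before dosing and at 0.5, 1 and 2 h. Results are given as % change from the pre-drug value, with one-way ANOVA and Duncan's test (P < 0.05).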
# [2] = system: Mus musculus; experiment: Analgesic activity in Albino mouse at 50 mg/kg, po assessed as thermal stimuli reaction time change after 30 mins by hot plate method relative to indomethacin; format: functional
# [3] = system: Mus musculus; experiment: Analgesic activity in Albino mouse at 50 mg/kg, po assessed as thermal stimuli reaction time change after 1 hr by hot plate method relative to basal level; format: functional; summary of the method: as §1
# [4] = system: Mus musculus; experiment: Analgesic activity in Albino mouse at 50 mg/kg, po assessed as thermal stimuli reaction time change after 1 hr by hot plate method relative to indomethacin; format: functional
# [5] = system: Mus musculus; experiment: Analgesic activity in Albino mouse at 50 mg/kg, po assessed as thermal stimuli reaction time change after 2 hrs by hot plate method relative to basal level; format: functional; summary of the method: as §1
# [6] = system: Mus musculus; experiment: Analgesic activity in Albino mouse at 50 mg/kg, po assessed as thermal stimuli reaction time change after 2 hrs mins by hot plate method relative to indomethacin; format: functional
# [7] = system: Mus musculus; experiment: Analgesic activity against visceral pain in Albino mouse assessed as acetic acid-induced writhing at 50 mg/kg, po after 30 mins; format: functional
# Summary of the method: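 Mice (20–25 g, acclimatized 1 week, 12 h light/dark, 21–23 °C) given compound orally at 50 mg/kg as a suspension in 2% Tween 80. Negative controls got water in Tween 80. Visceral pain measured as acetic acid-induced writhing; indomethacin 50 mg/kg was the reference.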
# [8] = system: Mus musculus; experiment: Analgesic activity against visceral pain in Albino mouse assessed as acetic acid-induced writhing at 50 mg/kg, po after 30 mins relative to indomethacin; format: functional
# [9] = system: Rattus norvegicus; experiment: Antiinflammatory activity in Albino rat assessed as inhibition of carrageenan-induced edema at 50 mg/kg, po after 1 hr
# [10] = system: Rattus norvegicus; experiment: Antiinflammatory activity in Albino rat assessed as inhibition of carrageenan-induced edema at 50 mg/kg, po after 2 hrs
# [11] = system: Rattus norvegicus; experiment: Antiinflammatory activity in Albino rat assessed as inhibition of carrageenan-induced edema at 50 mg/kg, po after 3 hrs
# [12] = system: Rattus norvegicus; experiment: Antiinflammatory activity in Albino rat assessed as inhibition of carrageenan-induced edema at 50 mg/kg, po after 4 hrs
# [13] = system: Rattus norvegicus; experiment: Antiinflammatory activity in Albino rat assessed as inhibition of carrageenan-induced edema at 50 mg/kg, po after 5 hrs
# [14] = system: Rattus norvegicus; experiment: Antiinflammatory activity in Albino rat assessed as inhibition of carrageenan-induced edema at 50 mg/kg, po after 6 hrs
SMILES,Activity [1] [%],Activity [2],Activity [3] [%],Activity [4],Activity [5] [%],Activity [6],Activity [7] [%],Activity [8],inhibition in vivo at 50 mg/kg [9] [%],inhibition in vivo at 50 mg/kg [10] [%],inhibition in vivo at 50 mg/kg [11] [%],inhibition in vivo at 50 mg/kg [12] [%],inhibition in vivo at 50 mg/kg [13] [%],inhibition in vivo at 50 mg/kg [14] [%]
Cc1ccc(-c2c(S(=O)(=O)c3ccccc3)cnc3nc4ccccc4n23)cc1,9.2,0.21,23,0.3,21.5,0.26,9.1,0.1,7.3,5,4.2,0,0,0
O=S(=O)(c1ccccc1)c1cnc2cc(-c3ccc(Cl)cc3)nn2c1-c1ccc(Br)cc1,33,0.77,72.2,0.93,51.8,0.63,66.7,0.77,24.2,24.7,24.8,18.6,13.8,13.2
Cc1ccc(-c2cc3ncc(S(=O)(=O)c4ccccc4)c(-c4ccc(C)cc4)n3n2)cc1,25,0.58,67.1,0.87,57.5,0.71,74.4,0.86,54.6,42.6,31.2,20,17,11.6
Cc1ccc(-c2c(S(=O)(=O)c3ccccc3)cnc3cc(-c4ccccc4)nn23)cc1,15.2,0.35,18.6,0.24,15.2,0.19,28,0.32,42.5,41,36.4,22.6,28.2,15.5
Cc1cc2ncc(S(=O)(=O)c3ccccc3)c(-c3ccc(Br)cc3)n2n1,27,0.63,44.1,0.57,39.7,0.49,56.4,0.65,7.4,5.2,4.4,0,0,0
Cc1ccc(-c2c(S(=O)(=O)c3ccccc3)cnc3cc(C)nn23)cc1,16,0.37,16,0.21,5.3,0.07,30,0.35,25.8,25.2,23.2,14,8.1,8.7

# From ChEMBL document CHEMBL1150421, “Synthesis and analgesic/anti-inflammatory evaluation of fused heterocyclic ring systems incorporating phenylsulfonyl moiety” (2008)
